MC4R antagonist = blocks human MC4R cAMP signaling. P32245. MC4R-expressing cells, MTII-stimulated cAMP, LANCE TR-FRET. inhibition, % at 6.5 µM. 0.48% of 360,000 active. AID 540295;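 active means inhibition above its plate's cutoff, the mean of tested wells on that plate plus 3 SD, cut at about 29% in these data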
Target sequence (P32245 whole entry, looked up): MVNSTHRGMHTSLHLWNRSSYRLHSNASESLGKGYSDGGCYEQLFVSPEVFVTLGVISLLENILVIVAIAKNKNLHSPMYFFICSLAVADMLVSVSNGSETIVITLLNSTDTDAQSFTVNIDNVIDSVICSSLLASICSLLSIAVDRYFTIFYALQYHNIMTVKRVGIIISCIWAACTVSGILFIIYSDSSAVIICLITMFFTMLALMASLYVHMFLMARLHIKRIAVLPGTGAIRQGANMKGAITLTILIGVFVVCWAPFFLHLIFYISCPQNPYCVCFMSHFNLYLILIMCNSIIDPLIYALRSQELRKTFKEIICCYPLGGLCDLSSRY
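Assay system: human MC4R-expressing U2OS cells; reagent: Melanotan II stimulation of cells; dosing: 6.5 µM single dose; timing: compound 30 min, challenge 1 h, detection 1 h; signal: TR-FRET cAMP assay; replicates: one well per compound, no replicates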
Beta2AR agonist = human beta-2 adrenergic receptor agonism by FAP | P07550 | Am2.2-beta2AR cells, FAP receptor internalization, flow cytometry | response, % (concentration not given with the values) | 0.43% of 340,000 active | AID 504454;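 active means response above a set limit, near 3 SD of response in nonfluorescent compounds, cut at about 42% in these data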
ABHD5-PLIN5 inh = ABHD5-PLIN5 protein interaction inhibition; inhibition, % at 4 µM; 0.78% of 360,000 active; Split G. princeps luciferase complementation, luminescence, 4 h; Q00G26+Q8WTS1; AID 602281;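 active means inhibition above the mean inhibition across every tested compound plus 3 SD, cut at about 22% in these data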
PfGluPho inh = PfG6PD (Plasmodium falciparum) enzyme inhibition; 0.78% of 350,000 active; inhibition, % at 20 µM; PfGluPho enzyme, NADPH resazurin-diaphorase fluorescence; AID 504690;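 active means inhibition reaching at least a set limit at 20 µM in the primary screen, cut at about 59% in these data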
MC4R barr agon = agonists of human melanocortin 4 receptor (MC4R) beta-arrestin. P32245. U2OS MC4R beta-arrestin complementation, luminescence; percent of melanotan II response, DMSO zero. activation, % at 8.9 µM. 0.98% of 360,000 active;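 active means activation above a per-plate cutoff, the mean activation of sample wells on that plate plus 3 SD, cut at about 8% in these data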
MC4R barr ag = human MC4R beta-arrestin agonism confirmation | shares compounds with MC4R barr agon | U2OS MC4R beta-arrestin recruitment, luminescence; scaled DMSO 0%, Melanotan II 100% | activation, % at 8.9 µM | 31% of 2,400 active | AID 602192;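 active means mean activation across replicates above the hit cutoff set in the earlier primary screen, cut at about 8% in these data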
MOR DOR agonist = counter-screen for MC4R agonists: agonists of mu-delta opioid heterodimer | activation, % at 9.2 µM | U2OS PathHunter beta-arrestin, beta-gal luminescence; percent of deltorphin B response, DMSO zero | 5.8% of 2,400 active | shares compounds with MC4R barr agon;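 active means mean activation across replicates exceeds the hit threshold derived in the earlier primary screen, cut at about 18% in these data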
Of the large screens only hits and unclear results are named; the others gave an inactive call (follow-up assays come after a bar, where shown). In the library only some 3% were active in any assay of this set; here they are far more common.

COc1ccccc1N1CCN(S(=O)(=O)c2ccc3nc(-c4ccccc4)[nH]c3c2)CC1	none
c1ccc(-c2csc3ncnc(NCc4ccccn4)c23)cc1	MC4R barr agon 11.2 | MC4R barr ag inactive | MOR DOR agonist inactive
Cc1ccc(C(=O)NC(=S)Nc2ccc(NC(=O)c3cccs3)cc2)cc1[N+](=O)[O-]	MC4R barr agon 29.2 | MC4R barr ag inactive | MOR DOR agonist inactive
Cc1sc2ncnc(N3CCC(C(=O)Nc4ccc(C#N)cc4)CC3)c2c1C	MC4R barr agon 11.5 | MC4R barr ag inactive | MOR DOR agonist inactive
O=C(Nc1ccccc1Oc1ccccc1)c1cc([N+](=O)[O-])ccc1Cl	MC4R barr agon 14 | MC4R barr ag inactive | MOR DOR agonist inactive
CSCC[C@H](NC(=O)N1CCn2c1nc1ccccc12)C(=O)NCC1CCCO1 (some centres not stated)	none
CCOc1ccc(CC(=O)Nc2c(C(=O)Nc3ccccc3)oc3ccccc23)cc1OCC	MC4R barr agon 15.0 | MC4R barr ag 10.9 | MOR DOR agonist inactive
O=C(C[C@H]1CC[C@H]2[C@@H](COC[C@@H](O)CN2Cc2cc(F)ccc2F)O1)NCc1ccc(Cl)cc1	none (no result: MC4R antagonist, Beta2AR agonist, PfGluPho inh, MC4R barr agon)
Cc1ccc2c(c1)N(C(=O)CCC(=O)N1CCC(C(N)=O)CC1)CCO2	none
COc1ccc(CC(N)c2csc(NC(=O)Nc3ccccc3Oc3ccccc3)n2)cc1 (configuration not stated)	MC4R barr agon 12.1 (no result: Beta2AR agonist, PfGluPho inh) | MC4R barr ag inactive | MOR DOR agonist 21.1
COCCn1c(SCc2ccc(OC)c(F)c2)nnc1-c1ccncc1	none
Cc1cc(Br)cc(Cl)c1OCC(=O)NC(=O)NCc1ccccc1	MC4R barr agon 11.5 | MC4R barr ag inactive | MOR DOR agonist inactive
COc1ccc(N(C(=O)C(C)C)S(=O)(=O)c2ccc3c(c2)n(C)c(=O)n3C)cc1	none
CCN=C1SC(CC(=O)Nc2sc3c(c2C#N)CCCC3)C(=O)N1CC (configuration not stated)	MC4R barr agon 12 | MC4R barr ag inactive | MOR DOR agonist inactive
COc1cccc(OC)c1C(=O)Nc1nc(COc2ccccc2)cs1	MC4R barr agon 12 | MC4R barr ag inactive | MOR DOR agonist inactive
O=C1NC(Cc2ccccc2)C(=O)N1Cc1ccccc1 (configuration not stated)	none
COc1cc(/C=C/C(=O)OCC(=O)Nc2ccccc2Cl)cc(OC)c1OC	MC4R barr agon 15.1 | MC4R barr ag inactive | MOR DOR agonist inactive
N#Cc1ccc(OCc2noc(-c3ccsc3)n2)cc1	none
CC(Sc1ccc(Cl)cc1)C(=O)Nc1ccc2c(c1)OCO2 (configuration not stated)	none
COc1ccc(-c2oc(=O)c3cc(OC)c(OC)cc3c2-c2ccc3c(c2)OCO3)cc1	none
O=C(NCc1ccc2c(c1)OCO2)c1cc(-c2cc(Cl)ccc2O)n[nH]1	MC4R barr agon 11 | MC4R barr ag inactive | MOR DOR agonist inactive
Cc1cc(C)c(OCC(=O)Nc2cccc(NC(=O)c3ccco3)c2)c(Br)c1	none
COc1ccc(N=c2oc3c(OC)cccc3cc2C(=O)NCc2ccco2)c(OC)c1	MC4R barr agon 32 | MC4R barr ag 13 | MOR DOR agonist 25
Cc1csc(NC(=O)c2cc(-c3ccccc3)nc3ccccc23)n1	MC4R barr agon 12 | MC4R barr ag inactive | MOR DOR agonist inactive
COc1ccc(Cc2nc3ccc(C(=O)NC(C)Cc4ncccc4C)cc3o2)cc1OC (configuration not stated)	none
O=C(COC(=O)/C=C/c1ccccc1Cl)NCCc1ccc(Cl)cc1Cl	MC4R barr agon 9.9 | MC4R barr ag inactive | MOR DOR agonist inactive
CN(C)c1ccc(C(=O)/C=C/c2ccco2)cc1	none
CSc1nc(N)nc(SCC(=O)c2ccc(C)cc2)c1C#N	MC4R barr agon 21 | MC4R barr ag 22 | MOR DOR agonist inactive
Cc1ccc(-c2nc(C=Nc3cccc(C)c3)c(O)o2)cc1	MC4R barr agon 13.8 | MC4R barr ag inactive | MOR DOR agonist inactive
CCN(C(=O)COC(=O)C1CC1)c1c(N)n(Cc2ccccc2)c(=O)[nH]c1=O	none
CN(C)C(=O)CCc1ccc2c3c([nH]c2c1)[C@]1(CCc2ccccc2)[C@@H](C(=O)N2CCCCC2)C[C@H](CC(=O)NCCCn2ccnc2)C(=O)N1CC3	none
COc1ccc(-c2nc(C#N)c(NCc3ccccc3Cl)o2)cc1OC	MC4R barr agon 13 | MC4R barr ag inactive | MOR DOR agonist inactive
Nc1cccc2nsnc12	none
O=C(Nc1oc2ccc(Cl)cc2c(=O)c1-c1ccc(F)cc1)c1ccco1	none
COC(=O)CCCC[C@@H]1O[C@H](CCc2ccccc2)CC2=C1C(=O)OC(C)(C)O2	none (no result: MC4R antagonist, Beta2AR agonist, PfGluPho inh, MC4R barr agon)
N#Cc1ccccc1NC(=O)c1ccc(-c2ccccc2Cl)o1	MC4R barr agon 22 | MC4R barr ag inactive | MOR DOR agonist inactive
Cc1cc(C(=O)N2CCCC(N3CCN(c4ccccc4C)CC3)C2)no1 (configuration not stated)	none (no result: Beta2AR agonist)
O=C(NC(=S)Nc1nc(-c2ccccc2)cs1)c1cncc(Br)c1	MC4R barr agon 22 | MC4R barr ag inactive | MOR DOR agonist inactive
Cc1ccc(CNC(=O)CSc2nnc3n2CCCCC3)cc1	none
CCc1ccc(C2CC(c3ccc(Cl)cc3)n3nc(N)nc3N2)cc1 (configuration not stated)	none
CCOC(=O)CSc1nnc(C)c(=O)[nH]1	none
O=C(COC(=O)/C=C/c1ccc(Cl)cc1)NC1CC1	none
O=C(Nc1cccc([N+](=O)[O-])c1)c1ccc(-c2ccccc2)cc1	MC4R barr agon 39 | MC4R barr ag inactive | MOR DOR agonist 25
NC(c1ccccc1)c1csc(NC(=O)Nc2cccc(Cl)c2)n1 (configuration not stated)	MC4R barr agon 11.7 (no result: Beta2AR agonist, PfGluPho inh) | MC4R barr ag 13.1 | MOR DOR agonist inactive

Compound activity deposited in PubChem BioAssay by several laboratories.
